According to ChEMBL document CHEMBL1143739, “SAR study of bicyclo[4.1.0]heptanes as melanin-concentrating hormone receptor R1 antagonists: taming hERG” (Bioorg Med Chem, 2007):

Key:
hERG (KCNH2) [1] = target: T1, hERG (KCNH2) (Homo sapiens, UniProt Q12809); assay: Inhibition of hERG expressed in CHO cells at […] by rubidium efflux assay; assay type: toxicity, cell-based; conditions: CHO cells that express hERG
[2] = target: Melanin-concentrating hormone receptor 1 (Homo sapiens, UniProt Q99705); assay: Displacement of [125I]MCH from MCHR1 expressed in CHO cells; assay type: cell-based
Chain of Melanin-concentrating hormone receptor 1 (Q99705 whole entry): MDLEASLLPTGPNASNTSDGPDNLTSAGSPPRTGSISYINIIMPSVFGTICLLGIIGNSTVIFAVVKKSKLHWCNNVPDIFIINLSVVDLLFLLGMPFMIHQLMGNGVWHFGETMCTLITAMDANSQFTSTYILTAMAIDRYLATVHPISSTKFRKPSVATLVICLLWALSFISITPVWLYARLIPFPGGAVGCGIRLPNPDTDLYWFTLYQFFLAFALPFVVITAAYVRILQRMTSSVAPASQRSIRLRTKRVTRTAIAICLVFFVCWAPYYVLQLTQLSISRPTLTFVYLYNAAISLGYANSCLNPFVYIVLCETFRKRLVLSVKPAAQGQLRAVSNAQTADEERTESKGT
In short: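 Human MCH R1, CHO cell membranes (0.1 mg/mL) on SPA beads (1 mg/mL). Buffer: 25 mM HEPES, 10 mM MgCl2, 5 mM MnCl2, 0.1% BSA, pH 7.4. Incubation 2–4 h at room temperature, scintillation count. Ki by non-linear regression; mean ± range of two determinations, each in quadruplicate.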

hERG (KCNH2) [3] = target: T1, hERG (KCNH2); assay: Inhibition of hERG expressed in CHO cells at 5 ug/mL by rubidium efflux assay; assay type: toxicity, cell-based; conditions: CHO cells that express hERG
In short: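 hERG-CHO cells plated 24 h, then loaded 3 h in HEPES-buffered saline with 5.4 mM RbCl. Compound added and equilibrated 30 min at 37 °C. Cells washed three times in Rb-free saline (5.4 mM KCl), then depolarized 5 min with 45.4 mM KCl.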

T1 sequence (Q12809 whole entry): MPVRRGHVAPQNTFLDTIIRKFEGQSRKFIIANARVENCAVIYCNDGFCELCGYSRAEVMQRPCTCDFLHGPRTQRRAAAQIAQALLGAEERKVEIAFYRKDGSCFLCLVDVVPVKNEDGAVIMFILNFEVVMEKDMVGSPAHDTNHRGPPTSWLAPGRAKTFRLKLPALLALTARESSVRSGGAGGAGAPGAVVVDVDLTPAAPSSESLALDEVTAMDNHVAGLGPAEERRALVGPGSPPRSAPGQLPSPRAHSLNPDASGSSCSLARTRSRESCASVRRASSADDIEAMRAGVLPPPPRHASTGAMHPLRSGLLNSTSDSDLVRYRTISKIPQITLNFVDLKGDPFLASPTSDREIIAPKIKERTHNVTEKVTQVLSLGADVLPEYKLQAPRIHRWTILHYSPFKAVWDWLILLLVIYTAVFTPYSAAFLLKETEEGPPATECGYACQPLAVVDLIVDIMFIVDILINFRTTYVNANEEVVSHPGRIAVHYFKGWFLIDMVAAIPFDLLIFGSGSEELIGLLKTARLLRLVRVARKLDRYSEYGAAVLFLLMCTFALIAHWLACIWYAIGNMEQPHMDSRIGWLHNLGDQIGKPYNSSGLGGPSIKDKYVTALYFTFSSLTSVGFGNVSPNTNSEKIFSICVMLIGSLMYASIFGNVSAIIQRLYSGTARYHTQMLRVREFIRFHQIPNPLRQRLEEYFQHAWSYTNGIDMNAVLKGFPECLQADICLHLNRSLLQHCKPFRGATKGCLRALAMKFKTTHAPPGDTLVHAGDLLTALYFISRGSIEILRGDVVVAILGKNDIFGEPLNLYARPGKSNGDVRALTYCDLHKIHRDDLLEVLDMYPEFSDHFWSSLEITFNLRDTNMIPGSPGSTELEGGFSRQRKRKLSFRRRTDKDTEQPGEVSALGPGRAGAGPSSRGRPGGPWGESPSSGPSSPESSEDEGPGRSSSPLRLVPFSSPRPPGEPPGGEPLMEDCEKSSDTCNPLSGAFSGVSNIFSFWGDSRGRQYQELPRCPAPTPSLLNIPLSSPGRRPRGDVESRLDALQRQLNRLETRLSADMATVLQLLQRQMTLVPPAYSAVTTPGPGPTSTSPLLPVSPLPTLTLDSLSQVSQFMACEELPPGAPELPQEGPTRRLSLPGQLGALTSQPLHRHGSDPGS

Row | SMILES | inhibition at […] (hERG (KCNH2) [1]) [%] | Ki [2] [nM] | inhibition at 5 ug/mL (hERG (KCNH2) [3]) [%]
1 | CCS(=O)(=O)N1CCC(CN(C(=O)Nc2ccc(F)c(F)c2)[C@@H]2CC[C@]3(c4cccc(C#N)c4)CC3C2)CC1 (stereo partly drawn) | 25 | 21 | 59
2 | CC(C)N(CCN(C(=O)Nc1ccc(F)c(Cl)c1)[C@@H]1CC[C@]2(c3cccc(CN)c3)CC2C1)C(C)C (stereo partly drawn) | 22 | 2.3 | 32
3 | CC(C)N(CCN(C(=O)Nc1cccc(F)c1)[C@@H]1CC[C@]2(c3cccc(C#N)c3)CC2C1)C(C)C (stereo partly drawn) |  | 2.1 | 
4 | N#Cc1cccc([C@]23CC[C@@H](N(CCN4CC[C@@H](O)C4)C(=O)Nc4ccc(F)cc4)CC2C3)c1 (stereo partly drawn) |  | 54 | 
5 | O=C(Nc1ccc(F)c(Cl)c1)N(CCN1CCCC1)C1CC=C(c2cncnc2)CC1 (stereo not drawn) |  | 147 | 85
6 | Cc1ccc(NC(=O)N(CCN2CC[C@@H](O)C2)[C@@H]2CC[C@]3(c4cccc(C#N)c4)CC3C2)cc1F (stereo partly drawn) |  | 48 | 
7 | N#Cc1cccc([C@]23CC[C@@H](N(CCN4CC[C@@H](O)C4)C(=O)Nc4ccccc4F)CC2C3)c1 (stereo partly drawn) |  | 1880 | 
8 | O=Cc1ccc(C2=CCC(N(CCN3CCCC3)C(=O)Nc3ccc(F)c(Cl)c3)CC2)o1 (stereo not drawn) |  | 51 | 47
9 | N#Cc1cccc([C@]23CC[C@@H](N(CCN4CCCCCC4)C(=O)Nc4ccc(F)c(Cl)c4)CC2C3)c1 (stereo partly drawn) |  | 15 | 
10 | N#Cc1cccc([C@]23CC[C@@H](N(CCN4CC[C@@H](O)C4)C(=O)Nc4ccccc4)CC2C3)c1 (stereo partly drawn) |  | 132 | 
11 | CS(=O)(=O)N1CCC[C@H]1CN(C(=O)Nc1ccc(F)c(Cl)c1)[C@@H]1CC[C@]2(c3cccc(C#N)c3)CC2C1 (stereo partly drawn) | 32 | 559 | 13
12 | CC(C)N(CCN(C(=O)Nc1cccc(C#N)c1)[C@@H]1CC[C@]2(c3cccc(C#N)c3)CC2C1)C(C)C (stereo partly drawn) |  | 7.6 | 
13 | CS(=O)(=O)N1CCC(CN(C(=O)Nc2cccc(F)c2)[C@@H]2CC[C@]3(c4cccc(C#N)c4)CC3C2)CC1 (stereo partly drawn) | 25 | 9.7 | 47
14 | N#Cc1cccc(NC(=O)N(CCN2CC[C@@H](O)C2)[C@@H]2CC[C@]3(c4cccc(C#N)c4)CC3C2)c1 (stereo partly drawn) |  | 92 | 
15 | CC(C)N(CCN(C(=O)Nc1ccc(F)c(Cl)c1)[C@@H]1CC[C@]2(c3cccc(C(N)=O)c3)CC2C1)C(C)C (stereo partly drawn) | 21 | 142 | 44
16 | CC(=O)N1CCC(CN(C(=O)Nc2ccc(F)c(Cl)c2)[C@@H]2CC[C@]3(c4cccc(C#N)c4)CC3C2)CC1 (stereo partly drawn) | 32 | 312 | 37
17 | CC(C)N(CCN(C(=O)Nc1cccc(Br)c1)[C@@H]1CC[C@]2(c3cccc(C#N)c3)CC2C1)C(C)C (stereo partly drawn) |  | 5.7 | 
18 | CC(C)N(CCN(C(=O)Nc1cc(Cl)nc(Cl)c1)[C@@H]1CC[C@]2(c3cccc(C#N)c3)CC2C1)C(C)C (stereo in doubt; 6j) |  | 2 | 
19 | CC(C)N(CCN(C(=O)Nc1ccc(F)c(F)c1)[C@@H]1CC[C@]2(c3cccc(C#N)c3)CC2C1)C(C)C (stereo partly drawn) |  | 2.8 | 
20 | CC(C)N(CCN(C(=O)Nc1ccc(F)c(Cl)c1)[C@@H]1CC[C@]2(c3cccc(CN4CC[C@H](O)C4)c3)CC2C1)C(C)C (stereo partly drawn) | -4 | 21 | -1
21 | N#Cc1cccc([C@]23CC[C@@H](N(CC4CCN(C5CCOCC5)CC4)C(=O)Nc4ccc(F)c(Cl)c4)CC2C3)c1 (stereo partly drawn) | 75 |  | 91

Row | SMILES | inhibition at […] (hERG (KCNH2) [1]) [%] | Ki [2] [nM] | inhibition at 5 ug/mL (hERG (KCNH2) [3]) [%]
22 | CC(C)N(CCN(C(=O)Nc1cc(Cl)nc(Cl)c1)[C@@H]1CC[C@]2(c3cccc(C#N)c3)CC2C1)C(C)C (stereo in doubt; 13) |  | 2.4 | 59
23 | CC(C)N(CCN(C(=O)Nc1ccc(F)c(F)c1)[C@@H]1CC[C@]2(c3ccccc3)CC2C1)C(C)C (stereo partly drawn) |  | 92 | 
24 | N#Cc1cccc([C@]23CC[C@@H](N(CCN4CC[C@@H](O)C4)C(=O)Nc4cccc(F)c4)CC2C3)c1 (stereo partly drawn) |  | 20 | 
25 | CC(C)N(CCN(C(=O)Nc1ccc(F)c(Cl)c1)[C@@H]1CC[C@]2(c3cccc(CO)c3)CC2C1)C(C)C (stereo partly drawn) | 43 | 48 | 67
26 | CC(C)N(CCN(C(=O)Nc1cc(F)cc(F)c1)[C@@H]1CC[C@]2(c3cccc(C#N)c3)CC2C1)C(C)C (stereo partly drawn) |  | 4.5 | 
27 | CS(=O)(=O)N1CCC(CN(C(=O)Nc2ccc(F)c(Cl)c2)[C@@H]2CC[C@]3(c4cccc(C#N)c4)CC3C2)CC1 (stereo partly drawn) | 6 | 7.2 | 24
28 | O=C(Nc1ccc(F)c(Cl)c1)N(CCN1CCCC1)C1CC=C(c2cc3ccccc3o2)CC1 (stereo not drawn) |  | 316 | 
29 | Cc1cc(C)cc(NC(=O)N(CCN2CC[C@@H](O)C2)[C@@H]2CC[C@]3(c4cccc(C#N)c4)CC3C2)c1 (stereo partly drawn) |  | 539 | 
30 | CS(=O)(=O)N1CCC(CN(C(=O)Nc2ccc(F)c(F)c2)[C@@H]2CC[C@]3(c4cccc(C#N)c4)CC3C2)CC1 (stereo partly drawn) | 15 | 5.4 | 34
31 | N#Cc1cccc([C@]23CC[C@@H](N(CCN4CC[C@@H](O)C4)C(=O)Nc4ccc(F)c(F)c4)CC2C3)c1 (stereo partly drawn) |  | 20 | 
32 | CN(C)Cc1ncc(C2=CCC(N(CCN3CCCC3)C(=O)Nc3ccc(F)c(Cl)c3)CC2)s1 (stereo not drawn) |  | 648 | 
33 | O=C(Nc1ccc(F)c(Cl)c1)N(CCN1CCCC1)C1CC=C(c2ccc[nH]2)CC1 (stereo not drawn) |  | 1970 | 
34 | CC(C)N(CCN(C(=O)Nc1ccc(F)cc1)[C@@H]1CC[C@]2(c3cccc(C#N)c3)CC2C1)C(C)C (stereo partly drawn) |  | 10.4 | 
35 | CC(C)N(CCN(C(=O)Nc1cccc([N+](=O)[O-])c1)[C@@H]1CC[C@]2(c3cccc(C#N)c3)CC2C1)C(C)C (stereo partly drawn) |  | 2.7 | 
36 | CC(=O)NCc1cccc([C@]23CC[C@@H](N(CCN(C(C)C)C(C)C)C(=O)Nc4ccc(F)c(Cl)c4)CC2C3)c1 (stereo partly drawn) | 62 | 31 | 78
37 | N#Cc1cccc([C@]23CC[C@@H](N(CCN4CC[C@@H](O)C4)C(=O)Nc4cccc([N+](=O)[O-])c4)CC2C3)c1 (stereo partly drawn) |  | 60 | 
38 | CC(C)N(CCN(C(=O)Nc1ccc(F)c(Cl)c1)[C@@H]1CC[C@]2(c3cccc(CN(C)C)c3)CC2C1)C(C)C (stereo partly drawn) | -1 | 13 | 5
39 | N#Cc1cccc([C@]23CC[C@@H](N(CCN4CC[C@@H](O)C4)C(=O)Nc4cccc(Cl)c4)CC2C3)c1 (stereo partly drawn) |  | 27 | 
40 | CS(=O)(=O)N1CCC(CCN(C(=O)Nc2ccc(F)c(C(F)(F)F)c2)[C@@H]2CC[C@]3(c4cccc(C#N)c4)CC3C2)CC1 (stereo partly drawn) | 18 | 80 | 20
41 | N#Cc1cccc([C@]23CC[C@@H](N(CCN4CC[C@@H](O)C4)C(=O)Nc4ccc5c(c4)OCO5)CC2C3)c1 (stereo partly drawn) |  | 134 | 
42 | CNC(=O)N1CCC(CN(C(=O)Nc2ccc(F)c(C(F)(F)F)c2)[C@@H]2CC[C@]3(c4cccc(C#N)c4)CC3C2)CC1 (stereo partly drawn) | 14 | 181 | 18

Row | SMILES | inhibition at […] (hERG (KCNH2) [1]) [%] | Ki [2] [nM] | inhibition at 5 ug/mL (hERG (KCNH2) [3]) [%]
43 | O=C(Nc1ccc(F)c(Cl)c1)N(CCN1CCCC1)C1CC=C(c2ccco2)CC1 (stereo not drawn) |  | 117 | 
44 | COc1cccc(NC(=O)N(CCN2CC[C@@H](O)C2)[C@@H]2CC[C@]3(c4cccc(C#N)c4)CC3C2)c1 (stereo partly drawn) |  | 373 | 
45 | N#Cc1cccc([C@]23CC[C@@H](N(CCN4CC[C@@H](O)C4)C(=O)NC4CCCCC4)CC2C3)c1 (stereo partly drawn) |  | 2210 | 
46 | CS(=O)(=O)N1CCCCC1CN(C(=O)Nc1ccc(F)c(Cl)c1)[C@@H]1CC[C@]2(c3cccc(C#N)c3)CC2C1 (stereo partly drawn) | 31 | 295 | 3
47 | CC1CCCN1CCN(C(=O)Nc1ccc(F)c(Cl)c1)[C@@H]1CC[C@]2(c3cccc(C#N)c3)CC2C1 (stereo partly drawn) |  | 16 | 
48 | N#Cc1ncc(C2=CCC(N(CCN3CCCC3)C(=O)Nc3ccc(F)c(Cl)c3)CC2)s1 (stereo not drawn) |  | 57 | 
49 | N#Cc1cccc([C@]23CC[C@@H](N(CCN4CCOCC4)C(=O)Nc4ccc(F)c(Cl)c4)CC2C3)c1 (stereo partly drawn) |  | 53 | 
50 | CC(C)N(CCN(C(=O)Nc1ccc(F)c(Cl)c1)[C@@H]1CC[C@]2(c3cccc(CN4CCN(C)CC4)c3)CC2C1)C(C)C (stereo partly drawn) | 10 | 54 | 13
51 | CCN(CC)Cc1cccc([C@]23CC[C@@H](N(CCN(C(C)C)C(C)C)C(=O)Nc4ccc(F)c(Cl)c4)CC2C3)c1 (stereo partly drawn) | 15 | 46 | 30
52 | CC1CCCCN1CCN(C(=O)Nc1ccc(F)c(Cl)c1)[C@@H]1CC[C@]2(c3cccc(C#N)c3)CC2C1 (stereo partly drawn) |  | 15 | 
53 | N#Cc1cccc([C@]23CC[C@@H](N(CCN4CCCC(CO)C4)C(=O)Nc4ccc(F)c(Cl)c4)CC2C3)c1 (stereo partly drawn) |  | 15 | 
54 | CC(C)N(CCN(C(=O)Nc1cccc(Cl)c1)[C@@H]1CC[C@]2(c3cccc(C#N)c3)CC2C1)C(C)C (stereo partly drawn) |  | 6 | 
55 | CC(C)N(CCN(C(=O)Nc1ccc(F)c(F)c1)[C@@H]1CC[C@]2(c3cccc(Br)c3)CC2C1)C(C)C (stereo partly drawn) |  | 7.8 | 
56 | N#Cc1cccc([C@]23CC[C@@H](N(CCN4CCC(O)CC4)C(=O)Nc4ccc(F)c(Cl)c4)CC2C3)c1 (stereo partly drawn) |  | 22 | 
57 | COC(=O)c1cccc([C@]23CC[C@@H](N(CCN(C(C)C)C(C)C)C(=O)Nc4ccc(F)c(F)c4)CC2C3)c1 (stereo partly drawn) | 57 |  | 85
58 | CCN(CCO)CCN(C(=O)Nc1ccc(F)c(Cl)c1)[C@@H]1CC[C@]2(c3cccc(C#N)c3)CC2C1 (stereo partly drawn) |  | 11 | 
59 | Cc1ccc(C2=CCC(N(CCN3CCCC3)C(=O)Nc3ccc(F)c(Cl)c3)CC2)s1 (stereo not drawn) |  | 85 | 12
60 | N#Cc1cccc([C@]23CC[C@@H](N(CCN4CC[C@@H](O)C4)C(=O)Nc4cccc(Br)c4)CC2C3)c1 (stereo partly drawn) |  | 34 | 
61 | CC(=O)NC1CCN(CCN(C(=O)Nc2ccc(F)c(Cl)c2)[C@@H]2CC[C@]3(c4cccc(C#N)c4)CC3C2)C1 (stereo partly drawn) |  | 23 | 
62 | CCO/N=C/c1cccc([C@]23CC[C@@H](N(CCN(C(C)C)C(C)C)C(=O)Nc4ccc(F)c(Cl)c4)CC2C3)c1 (stereo partly drawn) |  | 29 | 
63 | N#Cc1cccc([C@]23CC[C@@H](N(CCN4CC[C@@H](O)C4)C(=O)Nc4cc(F)cc(F)c4)CC2C3)c1 (stereo partly drawn) |  | 15 | 
